# Experimental data published in ChEMBL document CHEMBL5303300, “EUbOPEN Chemogenomics Library - Multiplex” (2023).
# “And” between values parts separate entries of the source, which are not always exact repeats. Identical values can stand only once.
# Test system: HEK-293T
# Experiment: Multiplex assay against HEK293T
# Assay type: toxicity, cell-based
# Settings: human, number of replicates 2
# Procedure, shortened: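 Compound was added to live cells that had been stained at seeding with Hoechst33342, BioTracker Green Microtubule Cytoskeleton Dye, MitoTracker Red and Annexin V Alexa Fluor 680, and imaging followed on a CQ1 microscope at 37°C and 5% CO2. CellPathfinder machine-learning gating divided cells into Hoechst high-intensity objects or normal cells, normal cells into healthy, pyknosed or fragmented nuclei, and pyknosed cells into mitotic or apoptotic. Tubulin, mitochondrial-mass and membrane-permeability phenotypes are per cents of healthy-nucleus cells.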
# [1] = 12 h, 1 µM, compound concentration 1 uM
# [2] = 12 h, 10 µM, compound concentration 10 uM
# [3] = 24 h, 1 µM, compound concentration 1 uM
# [4] = 24 h, 10 µM, compound concentration 10 uM
# [5] = 48 h, 1 µM, compound concentration 1 uM
# [6] = 48 h, 10 µM, compound concentration 10 uM
smiles,measurement,setting,value
Cc1ccc(C(=O)Nc2cc(N3CCN(C)CC3)cc(C(F)(F)F)c2)cc1-n1cc(-c2cnn(C)c2C)nn1.Cl,Population Apoptotic (%),[1],57% and 65%
same,Population Fragmented Nuclei (%),[1],4% and 5%
same,Population Healthy Nuclei (%),[1],73% and 76%
same,Population Hoechst High Intensity Objects (%),[1],11% and 9%
same,Population Membrane Permeable-Phenotype (%),[1],5% and 4%
same,Population Mitochondria Different-Phenotype (%),[1],26% and 20%
same,Population Mitotic Cells (%),[1],42% and 35%
same,Population Normal (%),[1],88% and 90%
same,Population Pyknosed Nuclei (%),[1],22% and 17%
same,Population Tubulin-Different-Phenotype (%),[1],74% and 71%
same,Total Cell Count,[1],510 and 505
same,Population Apoptotic (%),[2],61% and 68%
same,Population Fragmented Nuclei (%),[2],2% and 3%
same,Population Healthy Nuclei (%),[2],81% and 82%
same,Population Hoechst High Intensity Objects (%),[2],4% and 5%
same,Population Membrane Permeable-Phenotype (%),[2],8% and 12%
same,Population Mitochondria Different-Phenotype (%),[2],25% and 17%
same,Population Mitotic Cells (%),[2],38% and 31%
same,Population Normal (%),[2],95% and 94%
same,Population Pyknosed Nuclei (%),[2],16% and 14%
same,Population Tubulin-Different-Phenotype (%),[2],88% and 86%
same,Total Cell Count,[2],680 and 697
same,Population Apoptotic (%),[3],70% and 51%
same,Population Fragmented Nuclei (%),[3],8% and 10%
same,Population Healthy Nuclei (%),[3],77% and 76%
same,Population Hoechst High Intensity Objects (%),[3],10%
same,Population Membrane Permeable-Phenotype (%),[3],3% and 2%
same,Population Mitochondria Different-Phenotype (%),[3],16% and 9%
same,Population Mitotic Cells (%),[3],29% and 48%
same,Population Normal (%),[3],89%
same,Population Pyknosed Nuclei (%),[3],14% and 12%
same,Population Tubulin-Different-Phenotype (%),[3],57% and 53%
same,Total Cell Count,[3],759 and 691
same,Population Apoptotic (%),[4],56% and 59%
same,Population Fragmented Nuclei (%),[4],2% and 4%
same,Population Healthy Nuclei (%),[4],83%
same,Population Hoechst High Intensity Objects (%),[4],6% and 9%
same,Population Membrane Permeable-Phenotype (%),[4],8% and 11%
same,Population Mitochondria Different-Phenotype (%),[4],25% and 22%
same,Population Mitotic Cells (%),[4],43% and 40%
same,Population Normal (%),[4],93% and 90%
same,Population Pyknosed Nuclei (%),[4],13% and 12%
same,Population Tubulin-Different-Phenotype (%),[4],88% and 85%
same,Total Cell Count,[4],748 and 730
same,Population Apoptotic (%),[5],35% and 32%
same,Population Fragmented Nuclei (%),[5],13% and 11%
same,Population Healthy Nuclei (%),[5],81% and 84%
same,Population Hoechst High Intensity Objects (%),[5],10%
same,Population Membrane Permeable-Phenotype (%),[5],9% and 6%
same,Population Mitochondria Different-Phenotype (%),[5],1%
same,Population Mitotic Cells (%),[5],64% and 67%
same,Population Normal (%),[5],89%
same,Population Pyknosed Nuclei (%),[5],5% and 4%
same,Population Tubulin-Different-Phenotype (%),[5],23% and 35%
same,Total Cell Count,[5],1722 and 1279
same,Population Apoptotic (%),[6],37% and 52%
same,Population Fragmented Nuclei (%),[6],8%
same,Population Healthy Nuclei (%),[6],83% and 86%
same,Population Hoechst High Intensity Objects (%),[6],5% and 8%
same,Population Membrane Permeable-Phenotype (%),[6],15% and 14%
same,Population Mitochondria Different-Phenotype (%),[6],8%
same,Population Mitotic Cells (%),[6],62% and 47%
same,Population Normal (%),[6],94% and 91%
same,Population Pyknosed Nuclei (%),[6],7% and 5%
same,Population Tubulin-Different-Phenotype (%),[6],79%
same,Total Cell Count,[6],1207 and 1093
Cc1c(C(=O)Nc2ccc(N3C[C@@H](C)O[C@@H](C)C3)nc2)cccc1-c1ccc(OC(F)(F)F)cc1 [SONIDEGIB],Population Apoptotic (%),[1],36% and 33%
same,Population Fragmented Nuclei (%),[1],3%
same,Population Healthy Nuclei (%),[1],85% and 86%
same,Population Hoechst High Intensity Objects (%),[1],3% and 6%
same,Population Membrane Permeable-Phenotype (%),[1],3%
same,Population Mitochondria Different-Phenotype (%),[1],12%
same,Population Mitotic Cells (%),[1],63% and 66%
same,Population Normal (%),[1],96% and 93%
same,Population Pyknosed Nuclei (%),[1],11% and 9%
same,Population Tubulin-Different-Phenotype (%),[1],43% and 46%
same,Total Cell Count,[1],668 and 769
same,Population Apoptotic (%),[2],55% and 57%
same,Population Fragmented Nuclei (%),[2],3% and 4%
same,Population Healthy Nuclei (%),[2],84% and 85%
same,Population Hoechst High Intensity Objects (%),[2],7% and 10%
same,Population Membrane Permeable-Phenotype (%),[2],3% and 1%
same,Population Mitochondria Different-Phenotype (%),[2],18% and 15%
same,Population Mitotic Cells (%),[2],44% and 42%
same,Population Normal (%),[2],92% and 89%
same,Population Pyknosed Nuclei (%),[2],11% and 10%
same,Population Tubulin-Different-Phenotype (%),[2],56% and 45%
same,Total Cell Count,[2],652 and 496
same,Population Apoptotic (%),[3],39% and 27%
same,Population Fragmented Nuclei (%),[3],3% and 4%
same,Population Healthy Nuclei (%),[3],90% and 89%
same,Population Hoechst High Intensity Objects (%),[3],6% and 7%
same,Population Membrane Permeable-Phenotype (%),[3],3% and 2%
same,Population Mitochondria Different-Phenotype (%),[3],5% and 3%
same,Population Mitotic Cells (%),[3],60% and 72%
same,Population Normal (%),[3],93% and 92%
same,Population Pyknosed Nuclei (%),[3],6% and 5%
same,Population Tubulin-Different-Phenotype (%),[3],30% and 33%
same,Total Cell Count,[3],984 and 1195
same,Population Apoptotic (%),[4],53% and 55%
same,Population Fragmented Nuclei (%),[4],6% and 7%
same,Population Healthy Nuclei (%),[4],83%
same,Population Hoechst High Intensity Objects (%),[4],6% and 8%
same,Population Membrane Permeable-Phenotype (%),[4],3%
same,Population Mitochondria Different-Phenotype (%),[4],5%
same,Population Mitotic Cells (%),[4],46% and 45%
same,Population Normal (%),[4],93% and 91%
same,Population Pyknosed Nuclei (%),[4],9%
same,Population Tubulin-Different-Phenotype (%),[4],30% and 28%
same,Total Cell Count,[4],975 and 681
same,Population Apoptotic (%),[5],17% and 12%
same,Population Fragmented Nuclei (%),[5],12%
same,Population Healthy Nuclei (%),[5],84%
same,Population Hoechst High Intensity Objects (%),[5],7% and 10%
same,Population Membrane Permeable-Phenotype (%),[5],5% and 4%
same,Population Mitochondria Different-Phenotype (%),[5],0%
same,Population Mitotic Cells (%),[5],82% and 87%
same,Population Normal (%),[5],92% and 89%
same,Population Pyknosed Nuclei (%),[5],3%
same,Population Tubulin-Different-Phenotype (%),[5],12% and 15%
same,Total Cell Count,[5],2699 and 2880
same,Population Apoptotic (%),[6],14% and 19%
same,Population Fragmented Nuclei (%),[6],13% and 10%
same,Population Healthy Nuclei (%),[6],83% and 86%
same,Population Hoechst High Intensity Objects (%),[6],8% and 7%
same,Population Membrane Permeable-Phenotype (%),[6],4% and 5%
same,Population Mitochondria Different-Phenotype (%),[6],0%
same,Population Mitotic Cells (%),[6],85% and 80%
same,Population Normal (%),[6],91% and 92%
same,Population Pyknosed Nuclei (%),[6],2% and 3%
same,Population Tubulin-Different-Phenotype (%),[6],12% and 8%
same,Total Cell Count,[6],2536 and 1733
CC1=C(C)C(=O)C(C(C)(C)CC(=O)N(CCCCSC[C@H]2O[C@@H](n3cnc4c(N)ncnc43)[C@H](O)[C@@H]2O)Cc2cccc(-c3ccc(Cl)cc3)c2)=C(C)C1=O,Population Apoptotic (%),[1],40% and 44%
same,Population Fragmented Nuclei (%),[1],4%
same,Population Healthy Nuclei (%),[1],89% and 86%
same,Population Hoechst High Intensity Objects (%),[1],6% and 7%
same,Population Membrane Permeable-Phenotype (%),[1],4% and 3%
same,Population Mitochondria Different-Phenotype (%),[1],10% and 11%
same,Population Mitotic Cells (%),[1],59% and 55%
same,Population Normal (%),[1],93% and 92%
same,Population Pyknosed Nuclei (%),[1],6% and 8%
same,Population Tubulin-Different-Phenotype (%),[1],71% and 70%
same,Total Cell Count,[1],874 and 797
same,Population Apoptotic (%),[2],52% and 54%
same,Population Fragmented Nuclei (%),[2],2%
same,Population Healthy Nuclei (%),[2],82% and 81%
same,Population Hoechst High Intensity Objects (%),[2],7%
same,Population Membrane Permeable-Phenotype (%),[2],10% and 3%
same,Population Mitochondria Different-Phenotype (%),[2],48% and 51%
same,Population Mitotic Cells (%),[2],47% and 45%
same,Population Normal (%),[2],92%
same,Population Pyknosed Nuclei (%),[2],14% and 15%
same,Population Tubulin-Different-Phenotype (%),[2],88% and 92%
same,Total Cell Count,[2],506 and 434
same,Population Apoptotic (%),[3],21% and 25%
same,Population Fragmented Nuclei (%),[3],8% and 6%
same,Population Healthy Nuclei (%),[3],87%
same,Population Hoechst High Intensity Objects (%),[3],8%
same,Population Membrane Permeable-Phenotype (%),[3],6% and 3%
same,Population Mitochondria Different-Phenotype (%),[3],2% and 5%
same,Population Mitotic Cells (%),[3],78% and 74%
same,Population Normal (%),[3],91%
same,Population Pyknosed Nuclei (%),[3],4% and 6%
same,Population Tubulin-Different-Phenotype (%),[3],50%
same,Total Cell Count,[3],1418 and 1263
same,Population Apoptotic (%),[4],46% and 64%
same,Population Fragmented Nuclei (%),[4],3%
same,Population Healthy Nuclei (%),[4],81%
same,Population Hoechst High Intensity Objects (%),[4],7% and 9%
same,Population Membrane Permeable-Phenotype (%),[4],4% and 3%
same,Population Mitochondria Different-Phenotype (%),[4],62% and 59%
same,Population Mitotic Cells (%),[4],53% and 35%
same,Population Normal (%),[4],92% and 90%
same,Population Pyknosed Nuclei (%),[4],15% and 14%
same,Population Tubulin-Different-Phenotype (%),[4],88% and 93%
same,Total Cell Count,[4],524 and 473
same,Population Apoptotic (%),[5],10% and 13%
same,Population Fragmented Nuclei (%),[5],24% and 15%
same,Population Healthy Nuclei (%),[5],74% and 81%
same,Population Hoechst High Intensity Objects (%),[5],10% and 9%
same,Population Membrane Permeable-Phenotype (%),[5],6% and 5%
same,Population Mitochondria Different-Phenotype (%),[5],0%
same,Population Mitotic Cells (%),[5],89% and 86%
same,Population Normal (%),[5],89% and 90%
same,Population Pyknosed Nuclei (%),[5],1% and 2%
same,Population Tubulin-Different-Phenotype (%),[5],25% and 28%
same,Total Cell Count,[5],3744 and 2984
same,Population Apoptotic (%),[6],55% and 62%
same,Population Fragmented Nuclei (%),[6],4% and 5%
same,Population Healthy Nuclei (%),[6],87% and 88%
same,Population Hoechst High Intensity Objects (%),[6],6% and 10%
same,Population Membrane Permeable-Phenotype (%),[6],8% and 6%
same,Population Mitochondria Different-Phenotype (%),[6],47%
same,Population Mitotic Cells (%),[6],44% and 37%
same,Population Normal (%),[6],93% and 89%
same,Population Pyknosed Nuclei (%),[6],7% and 5%
same,Population Tubulin-Different-Phenotype (%),[6],93% and 92%
same,Total Cell Count,[6],622 and 637
